Laboratory results reported in paper PMC7117380 (Veterinary Microbiology, 2017).
pIC50: −log10 of the molar value.

Tests used:
PRRSV 3CLSP (nsp4) = molecular target: T1, PRRSV 3CLSP (nsp4) (Porcine reproductive and respiratory syndrome virus, UniProt A1E8J1); assay: FRET assay of PRRSV 3CLSP; format: biochemical
T1 sequence (A1E8J1 1780-1983): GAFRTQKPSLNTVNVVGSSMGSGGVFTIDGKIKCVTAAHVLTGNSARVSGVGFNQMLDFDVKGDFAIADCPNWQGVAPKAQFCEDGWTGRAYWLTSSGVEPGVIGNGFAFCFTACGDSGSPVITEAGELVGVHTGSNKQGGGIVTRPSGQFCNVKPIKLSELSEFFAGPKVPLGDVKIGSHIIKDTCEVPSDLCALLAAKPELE

in vitro = format: cell-based; conditions: African green monkey
PEDV 3CL protease (nsp5) = molecular target: T2, PEDV 3CL protease (nsp5) (Porcine epidemic diarrhea virus, UniProt P0C6Y4); assay: FRET assay of PEDV 3CL protease; format: biochemical
T2 sequence (P0C6Y4 2998-3299 limits assumed): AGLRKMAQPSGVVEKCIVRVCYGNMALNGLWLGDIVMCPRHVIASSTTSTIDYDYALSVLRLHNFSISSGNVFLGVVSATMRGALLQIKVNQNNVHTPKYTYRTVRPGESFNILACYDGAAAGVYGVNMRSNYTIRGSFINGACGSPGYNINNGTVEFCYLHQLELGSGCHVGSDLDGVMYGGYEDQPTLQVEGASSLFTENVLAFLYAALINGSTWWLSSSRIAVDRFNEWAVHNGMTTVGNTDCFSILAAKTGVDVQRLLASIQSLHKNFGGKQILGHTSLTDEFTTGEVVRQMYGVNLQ
Method in brief: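 The assay used purified PEDV nsp5 (3CL protease) at 0.25 μM final and substrate Dabcyl-YNSTLQ↓AGLRKM-E-Edans at 10 μM. Test compound (6.25–500 μM) was preincubated with enzyme for 20 min at 37 °C, then incubated with substrate for 60 min at 37 °C. Fluorescence was read at ex 340/em 485, minus a no-protease background. Inhibition % came from the 60–0 min RFU change against control, and IC50 from nonlinear regression of triplicate runs.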

Cell viability assay = format: cell-based; conditions: African green monkey, Vero cells
Method in brief: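 Confluent Vero cells in DMEM with 10% FBS at 37 °C, 5% CO2 were exposed to test compound at 50–500 μM for 72 h, with 0.1% DMSO as control. Viability was read by CellTiter-Glo luminescence. CC50 was fitted in GraphPad Prism from triplicate experiments (±SD).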

[1] = system: PRRSV nucleocapsid (N) protein; assay: Western blot of PRRSV nucleocapsid; format: cell-based, porcine reproductive and respiratory syndrome virus; conditions: MARC-145 cells; for PRRSV N protein detection (western blot): 100 μM; for PRRSV N protein level (western blot), dose response: 6.25–200 μM, 36 h
[2] = system: PEDV nucleocapsid (N) protein; assay: Western blot of PEDV nucleocapsid; format: cell-based, porcine epidemic diarrhea virus; conditions: Vero cells
[3] = system: PRRSV (HP-PRRSV WUH3 strain); assay: TCID50 assay for PRRSV replication in MARC-145 cells; format: cell-based, porcine reproductive and respiratory syndrome virus; conditions: for Inhibition of PRRSV infection: 100 μM
PEDV (FJZZ strain) = assay: TCID50 assay for PEDV replication in Vero cells; format: cell-based, porcine epidemic diarrhea virus
EAV 3CLSP (nsp4) = molecular target: T3, EAV 3CLSP (nsp4) (Equine arteritis virus, UniProt P19811); assay: FRET assay of EAV 3CLSP; format: biochemical; conditions: 1 μM substrate, 12.5-500 μM compound
T3 sequence (P19811 1065-1268 limits assumed): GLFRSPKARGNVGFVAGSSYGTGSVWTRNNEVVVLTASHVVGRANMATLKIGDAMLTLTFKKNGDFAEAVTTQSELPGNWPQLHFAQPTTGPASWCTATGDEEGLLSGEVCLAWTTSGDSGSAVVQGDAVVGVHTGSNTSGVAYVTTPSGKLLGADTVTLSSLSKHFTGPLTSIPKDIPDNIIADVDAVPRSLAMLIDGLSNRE

SMILES | pIC50 (PRRSV 3CLSP (nsp4)) | CC50 (in vitro) | pIC50 (PEDV 3CL protease (nsp5)) | CC50 at 72 h (Cell viability assay) | PRRSV N protein detection (western blot) [1] | PRRSV N protein level (western blot), dose response [1] | PEDV N protein level (western blot), dose response [2] | Inhibition of PRRSV infection [3] | PEDV-3CLpro SI values (selectivity index) (PEDV (FJZZ strain)) | Protease activity of EAV 3CLSP (EAV 3CLSP (nsp4)) | PRRSV-3CLpro SI values (selectivity index) ([3]; PRRSV) | Suppression of PRRSV replication (western blot) [1] | viability at 72 h, 500 µM (in vitro)
Cc1ccc(C(=O)c2ccc(O)cc2O)cc1 [Compound 2, (2,4-dihydroxyphenyl) (4-methylphenyl)methanone] | 3.84 | 480 µM | 4.42 | > 500 µM | no viral N protein was detectable | decreased | decreased | strongly inhibited PRRSV infection |  |  |  |  | 
Cc1cccc(C)c1C(=O)c1ccc(O)cc1O [Compound 3, (2,4-dihydroxyphenyl)(2,6-dimethylphenyl)methanone] | 3.94 | 483 µM | 4.63 | > 500 µM | no viral N protein was detectable | decreased | decreased | strongly inhibited PRRSV infection | ~9.02 | inhibited | ~8.5 |  | 
Cc1ccncc1 [Compound 4, 4-methylpyridine] | 3.83 |  | < 3.30 |  |  |  |  |  |  |  |  | did not substantially suppress PRRSV replication | 
CC1CCN(c2ncnc3ccccc23)CC1 [Compound 5, 4-(4-methylpiperidin-1-yl)quinazoline] | 3.76 | > 500 µM |  |  |  | decreased |  |  |  |  |  |  | > 60%
